Most compounds without a hit are left out; they make up all but 1.3% or so of the library.
cardiac RTF act: cardiac RTF calcium sensitization; actives 0.24% (n = 340,000); IANBD-labeled TnC RTF fluorescence at EC20 calcium; 0% EC20 calcium, 100% full calcium; activation, % at 7.2 µM; AID 493008;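 active = activation above the mean over all tested compounds plus 3 SD, cut at about 30% in these data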;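 note: rise in fluorescence read as greater calcium sensitivity of cardiac thin filaments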
CAL PDZ FP-1: CAL PDZ (human) peptide binding inhibition | purified CAL PDZ, TMR-peptide fluorescence polarization, 1 h | inhibition, % at 24.9 µM | actives 0.92% (n = 300,000) | AID 602252;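 active = mean inhibition of at least 30% with at least half of replicates also reaching 30%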
Keap1 Nrf2 FP: Keap1-Nrf2 (human) interaction inhibition; Keap1 Kelch-Nrf2 peptide fluorescence polarization, 1536-well; Q14145; inhibition, % at 9.4 µM; AID 504523; actives 0.15% (n = 340,000); in the data active = inhibition above about 12%;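 note: human Keap1 Kelch domain with fluorescein labeled Nrf2 9mer peptide probe; higher means more block of Keap1 binding to Nrf2 peptide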
Target sequence (Q14145 whole entry, looked up, the tested form may be a part): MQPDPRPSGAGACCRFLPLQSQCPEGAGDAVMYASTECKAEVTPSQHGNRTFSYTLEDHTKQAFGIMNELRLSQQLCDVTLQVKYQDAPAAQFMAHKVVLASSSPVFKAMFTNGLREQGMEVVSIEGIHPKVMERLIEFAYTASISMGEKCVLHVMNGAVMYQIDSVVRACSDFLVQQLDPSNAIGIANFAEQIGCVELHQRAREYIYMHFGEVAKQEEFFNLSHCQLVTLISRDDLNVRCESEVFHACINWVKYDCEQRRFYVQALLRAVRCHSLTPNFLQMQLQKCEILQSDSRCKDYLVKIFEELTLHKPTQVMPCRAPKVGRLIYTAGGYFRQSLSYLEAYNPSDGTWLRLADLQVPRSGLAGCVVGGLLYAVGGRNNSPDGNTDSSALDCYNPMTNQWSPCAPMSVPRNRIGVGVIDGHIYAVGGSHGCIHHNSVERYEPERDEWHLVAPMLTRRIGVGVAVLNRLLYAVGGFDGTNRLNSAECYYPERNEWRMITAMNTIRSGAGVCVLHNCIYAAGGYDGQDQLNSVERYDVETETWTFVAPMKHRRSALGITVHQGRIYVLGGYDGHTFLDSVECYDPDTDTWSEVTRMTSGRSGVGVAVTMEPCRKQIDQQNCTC
C-LANA FP: KSHV C-LANA DNA binding inhibition; inhibition, % at 9 µM; MBP-C-LANA/FAM-LBS DNA binding, fluorescence polarization; actives 0.078% (n = 340,000);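 active = highest replicate inhibition at or above 60% at 9 µM, even if other replicates fall short; inactive = all replicates below 60% inhibition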
CAL PDZ FP-2: inhibitors of human CAL PDZ peptide binding; inhibition, % at 20 µM; AID 504414; purified CAL PDZ, TMR-peptide fluorescence polarization, 1 h; Q9HD26; actives 0.02% (n = 330,000);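 active = highest replicate inhibition of at least 40%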
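Test system: purified CerCALP PDZ construct; Compound dosing: one concentration, 20 µM compound; Also added: TMR-labelled reporter peptide T*-PRC34 bound in PDZ groove; Read-out: inhibition from polarization loss; Controls: unlabelled peptide and DMSO controls; Signal: FP readout, S and P plane fluorescence; Incubation: 1 h at RT.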
Cardiac RTF inh: cardiac RTF calcium desensitization; P19429+P45379; IANBD-labeled cardiac RTF, Ca2+ fluorescence; inhibition, % at 7.15 µM; actives 0.12% (n = 340,000); AID 493244;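 active = inhibition above the mean inhibition of all tested compounds plus 3 SD, cut at about 17% in these data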;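 note: assay run at fixed EC70 calcium of 1.6 mM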
Large screens that a line does not name were inactive.

COc1ccc(-c2cc(CCC(=O)N3CCN(c4cc(C)ccc4C)CC3)on2)cc1	none
COc1cc(/C=C2/SC(=S)N(Cc3ccccc3)C2=O)cc(Cl)c1O	cardiac RTF act 71 (no result: CAL PDZ FP-2)
O=C(Cc1ccc(Cl)c(Cl)c1)NC1CCCCCC1	none (no result: CAL PDZ FP-1)
COc1ccc(CC(=O)NNS(=O)(=O)c2cccc([N+](=O)[O-])c2)cc1OC	none (no result: CAL PDZ FP-1)
O=S(=O)(c1ccc2c(c1)OCCO2)N(Cc1ccc(F)cc1)Cc1nnc(-c2cccs2)o1	CAL PDZ FP-1 42.9
CC(CN1CCN(C)CC1)OC(=O)c1cccc(Cl)c1 (centres undefined)	CAL PDZ FP-1 157 (no result: CAL PDZ FP-2)
O=C(NC(Cc1ccccc1)C(=O)O)/C(=C\c1ccc(F)cc1)NC(=O)c1ccco1 (centres undefined)	none
CN1CCN(c2nc(-c3cccnc3)nc3ccccc23)CC1	none
COc1ccc(CC2CCOC2=O)cc1 (centres undefined)	CAL PDZ FP-1 62
O=C(NCc1cccc(Cl)c1)C1CCC(=O)N(CCCN2CCCC2=O)C1 (centres undefined)	CAL PDZ FP-1 70.0
CC(=O)c1cc(Cl)ccc1OCC(=O)Nc1cccc(S(=O)(=O)N2CCCC2)c1	CAL PDZ FP-1 50
CCC1CCCCN1CCCNC(=O)c1c(O)nc2ccccn2c1=O (centres undefined)	CAL PDZ FP-1 78
COc1cccc(-n2cc(C(=O)NCCCOC(C)C)c3ccccc3c2=O)c1	C-LANA FP 120
O=C1OC(COc2ccc(Br)cc2)CN1c1ccccc1 (centres undefined)	CAL PDZ FP-1 87
CN(CCOc1ccccc1)CC(=O)Nc1ccc(Cl)cc1[N+](=O)[O-]	none
COc1cccc(C(=O)NC2CC3CCC(C2)N3Cc2ccccc2)c1 (centres undefined)	CAL PDZ FP-1 39
COc1ccc(CC(=O)Nc2c(C(=O)N3CCN(c4ncccn4)CC3)oc3ccccc23)cc1	CAL PDZ FP-1 43
CC(=O)Nc1ccc(NC(=O)c2ccnn2C)cc1	none
COC(=O)c1ccc(COC(=O)C2CCN(S(=O)(=O)c3ccc(C)c(C)c3)CC2)o1	none
COc1ccc(N(CC(=O)N2CCCCCC2)S(=O)(=O)c2ccc(OC)c(OC)c2)cc1	CAL PDZ FP-1 51
COc1ccc(C(=O)O/N=C(\N)c2ccccc2)cc1OC	CAL PDZ FP-1 43 (no result: CAL PDZ FP-2)
CC(=O)NCc1ccc(-c2csc(NC(=O)CCc3nc4ccccc4c(=O)[nH]3)n2)s1	none (no result: CAL PDZ FP-1)
Cc1ccc(NC(=O)c2cc3cccc([N+](=O)[O-])c3[nH]2)cc1	CAL PDZ FP-1 67.2
Cc1cccc(C)c1NC(=S)N/N=C/c1c(Cl)cccc1Cl	CAL PDZ FP-1 33
COc1ccc(-n2nc(C(=O)NCC(=O)N3CCC(C)CC3)c3ccccc3c2=O)cc1	CAL PDZ FP-1 47
Cc1ccc(C2C(C(=O)c3ccco3)=C(O)C(=O)N2c2nnc(C)s2)cc1 (centres undefined)	none
C=CCn1c(SCC(=O)N(C(C)CC)C2CCS(=O)(=O)C2)nc2ccccc2c1=O (centres undefined)	none
N#C/C(=C\c1ccc(O)cc1)C(=O)NCc1ccccc1	none
Cc1ccc(CNS(=O)(=O)c2ccc(C(F)(F)F)cc2)n1C	CAL PDZ FP-1 57.9 (no result: cardiac RTF act, Cardiac RTF inh)
CCOC(=O)c1c(C)[nH]c(C)c1S(=O)(=O)N(C)CC(=O)Nc1cccc(C)c1	none
O=C1CCN(Cc2ccccc2)C(=O)N1	none
CC(=O)n1nc2nc(C)cc(C)c2c1N	none (no result: CAL PDZ FP-2)
O=[N+]([O-])c1nn(-c2ccc3c(c2)OCCO3)n(O)c1=NCc1ccc(F)cc1	none (no result: CAL PDZ FP-1)
COc1ccc(-n2c(CNC(=O)COc3ccccc3)n[nH]c2=S)cc1	CAL PDZ FP-1 41
O=C(CN1CCN(C(=O)c2ccco2)CC1)Nc1ccccc1	none
O=C(CSc1nnc(CNC(=O)c2ccco2)o1)Nc1ccc(F)cc1	CAL PDZ FP-1 57
CN(Cc1ccccc1F)C(=O)CCNC(=O)c1ccc(C(C)(C)C)cc1	none
CC(/C=N/NC(=O)c1nnn(-c2nonc2N)c1CN(C)C)=C\c1ccco1	none (no result: CAL PDZ FP-1)
COC(=O)C(NNc1ccccc1)(NC(=O)c1cccc(F)c1)C(F)(F)F (centres undefined)	CAL PDZ FP-1 49.8
O=C(O)CN1C(=O)/C(=C\c2cc(Br)ccc2OCc2ccc([N+](=O)[O-])cc2)SC1=S	C-LANA FP 78.3
CCN1C(=O)c2cccc3c(S(=O)(=O)N4CCNCC4)ccc1c23	none
COc1ccc(OC)c(C=Nc2ccccc2-c2nc3ccccc3[nH]2)c1	none
Cc1nn(-c2ccccc2)c(C)c1NC(=O)COC(=O)c1ccc(Cl)c(S(N)(=O)=O)c1	CAL PDZ FP-1 65
CCC1Oc2ccccc2N(CC(=O)NCC2CCCO2)C1=O (centres undefined)	none
O=C(NCC(c1ccco1)N1CCN(c2ccccc2)CC1)C(=O)NC1CCCC1 (centres undefined)	none (no result: CAL PDZ FP-1)
Cc1ccc(C(c2nnnn2C2CCCCC2)N2CCc3ccccc32)cc1 (centres undefined)	CAL PDZ FP-1 74
N#C/C(=C\c1coc2ccc(O)cc2c1=O)C(=O)Nc1nc2ccccc2s1	cardiac RTF act 313.1
COc1ccc(Cl)c(OC)c1C(=O)NC(=O)Nc1nc(C)nc(C)n1	none
CCOC(=O)C1=C(C)NC(C)=C(C(=O)OCC)C1c1ccc(C)o1	CAL PDZ FP-1 73.9
O=C(NC1CCCC1)c1ccc(CS(=O)(=O)c2ccc(Cl)cc2)o1	CAL PDZ FP-1 70
CN(Cc1c(F)cccc1Cl)C(=O)C1=CC=CN2CCS(=O)(=O)N=C12	none
Cc1ccc(NC(=O)c2ccc(-n3cccn3)c([N+](=O)[O-])c2)cc1	none
CCOC(=O)C1(CCCc2ccccc2)CCN(Cc2nccn2CC)CC1	none
O=C(N/N=C/c1cc(Br)ccc1O)c1ccncc1	CAL PDZ FP-1 113 (no result: CAL PDZ FP-2)
CC(=O)Nc1ccc(SCC(=O)Nc2sccc2C#N)cc1	none
COc1ccccc1-c1nnc(SCC(=O)O)n1-c1ccc(C)cc1	none
O=C(CCCn1c(=O)[nH]c2cc(Cl)ccc2c1=O)NC1CCCCCCC1	CAL PDZ FP-1 53
COc1ccc(/C=N/N=C2/NC(=O)CC(C(=O)O)S2)cc1 (centres undefined)	none
CCOC(CCNC(=O)c1cn(CCOC)c(=O)c2c1c1ccccc1n2C)OCC	none
CCN1CCN(C(=O)c2[nH]c3ccc(OC)cc3c2C)CC1	none
CC(C)c1nc2cc(C(=O)N(C)C3CCOCC3)ccc2o1	CAL PDZ FP-1 43
